B1: tRNA (parent)
chain: GUUCCGUUGGCGUAAUGGUAACGCGUCUCCCUCCUAAGGAGAAGACUGCGGGUUCGAGUCCCGUACGGAACG

This passage reports yeast fitness results from the RNAGym collection of RNA variant scans (doi:10.1126/science.aae0568).

Variants at the floor of the assay were thinned out.

Variants of B1 are the subject of the series. Description: yeast fitness relative to wild type (ratio to wild type); higher = fitter; tRNA-Arg(CCU), competitive growth, 37 C, YPD. The gist of the method: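 The tRNA-Arg(CCU) gene variants were made by chemical synthesis with a 3% per-site mutation rate at 69 sites and inserted at the native genomic locus of Saccharomyces cerevisiae. After pooling, the strains were competed in YPD at 37°C for 24 hours in six parallel replicates. Gene amplicons from the start population and each end population were read by 100-nucleotide paired-end sequencing, and Darwinian fitness relative to wild type was taken from genotype frequency changes. Genotypes needed ≥ 100 starting reads, and estimates < 0.5 were set to 0.5.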
For the variant C5A G17C A42C A57C, the yeast fitness is at most 0.5.
Consider C5A U19A C62A, for which the yeast fitness was at most 0.5.
As for C5G A20C C29G G38C, the yeast fitness is 0.529.
For the variant C5G A21C A45G A57G G68A, the yeast fitness is at most 0.5.
C5G A21U C27U U28G C33G A36G: the yeast fitness was at most 0.5.
With C5A U7C C34U C66U the figure was at most 0.5.
Consider C5A A21U, for which the yeast fitness was determined as 0.621.
With C5A C60U A70G, the yeast fitness was at most 0.5.
On to C5G A42G, for which the yeast fitness came out at 0.701.
For the variant C5A U16G A69C, the yeast fitness worked out at 0.69.
Regarding C5G C11G C34U, the yeast fitness worked out at 0.576.
With C5A A40G C62U the figure was at most 0.5; with C5A C30A C34U C46U, at most 0.5; with C5A A42G G63C, 0.59.
Turning to C5G C30G G56C C61U A65C, the yeast fitness stood at 0.616.
In the case of C5A G6A U7A A43U G44A C46A, the yeast fitness came to 0.691.
On to C5A C11G G48C, for which the yeast fitness was at most 0.5.
As for C5A A37U C66U, the yeast fitness was at most 0.5.
For C5A G6C G10A A42C, the yeast fitness is at most 0.5.
As to C5G C11A A14G G25C C29G, the yeast fitness is 0.517.
Regarding C5G A36G A43U, the yeast fitness came to 0.549.
Regarding C5A U16C U59G, the yeast fitness is at most 0.5.
With C5A A42G G51C the figure was at most 0.5; with C5G C29U U54G C60G C62U, at most 0.5.
Turning to C5A A21C C24A G50C, the yeast fitness is at most 0.5.
Turning to C5A G9A G10A A20G, the yeast fitness was at most 0.5.
Take C5A C34A C46U A57G: the yeast fitness is at most 0.5.
In the case of C5G A14U U16C G18C U32A G58A, the yeast fitness is 0.542.
For the variant C5G A36C A42G C55U C62G A69U, the yeast fitness is at most 0.5.
Consider C5A C29U A57G U59C, for which the yeast fitness was at most 0.5.
With C5A U16A U35C A45G G50A the figure was at most 0.5; with C5G C11A A20C C29U, at most 0.5; with C5G A20G C62U C66G, 0.663.
C5A C11U G44C C49U: the yeast fitness was 0.53.
As for C5A U8C U13C A40G C62U, the yeast fitness was at most 0.5.
On to C5A G12A C33U, for which the yeast fitness was at most 0.5.
With C5A C11G G41C C49U the figure was at most 0.5; with C5G A37U C55G C61G C66G, 0.623.
Then C5G A40C, with 0.638.
C5A C24G U26A C29G U32A A65U: the yeast fitness is at most 0.5.
As for C5G C24G C30G C31U U35A A36U G44A C60U A70C, the yeast fitness was at most 0.5.
Then C5A A20C U64A G67A, with at most 0.5; and C5A G50A G68C, with at most 0.5.
With C5A A40C the figure was 0.727; with C5G C27U G41C C61U C66G, at most 0.5; with C5A G52A G58C, at most 0.5.
On to C5G A15G U16A A20G U28A C30A C33A A36U U47C A69C, for which the yeast fitness is at most 0.5.
Take C5G A15C G58A G67C: the yeast fitness is at most 0.5.
With C5A U8C A20G C34G A43U C66U the figure was at most 0.5.
In the case of C5G A15U C29G, the yeast fitness is at most 0.5.
Consider C5A C62U, for which the yeast fitness is 0.954.
Turning to C5G A15U U35A, the yeast fitness was determined as 0.696.
C5A A15G C24U C29U C30G U35G: the yeast fitness was at most 0.5.
Consider C5G C11G A14U A15U C29A C60G, for which the yeast fitness is at most 0.5.
Then C5A U16C A21C C33U A40G U54G C62G, with 0.577; and C5A C33G C34U, with at most 0.5; and C5G C11G A15U U54C C61G A70C, with at most 0.5.
With C5A A15C C29U C46U U53A, the yeast fitness was found to be 0.52.
Then C5G A20C, with 0.813.
As to C5A G12A G18A A65U, the yeast fitness is at most 0.5.
C5G A20G A36C A70C: the yeast fitness is at most 0.5.
Regarding C5A G48A, the yeast fitness turned out to be 0.871.
As to C5A C27G A57C, the yeast fitness is at most 0.5.
Regarding C5G A21C U54A A57G, the yeast fitness was at most 0.5.
Then C5G A14C G23C G38A G58C A70G, with 0.545.
C5A U26A G56A A65G: the yeast fitness was 0.565.
For the variant C5A U59A C60U, the yeast fitness is at most 0.5.
Consider C5A U16A A45G G50A, for which the yeast fitness is 0.529.
As for C5G C11A A40C U64C, the yeast fitness is at most 0.5.
With C5G C24U U26C C31U the figure was 0.749.
As to C5A U7C C29U C66U, the yeast fitness is at most 0.5.
Turning to C5A C29G A43G, the yeast fitness is at most 0.5.
With C4U U32A G50A G67A, the yeast fitness is at most 0.5.
With C5A U7A A21G the figure was at most 0.5; with C4U U64C, 0.962.
Then C5G C30G, with 0.523; and C5G A65U C66G, with at most 0.5; and C5G C11G A42C C49U C62A, with at most 0.5.
Consider C5G A36U G41A, for which the yeast fitness was at most 0.5.
With C5A C22G C27G A36U A40C A57U C66U, the yeast fitness was at most 0.5.
On to C5A U16A A45G G50A G56A, for which the yeast fitness was at most 0.5.
With C5A G67C the figure was 1.03.
Regarding C5G A20G A37G C46G A57C, the yeast fitness was at most 0.5.
With C5G C22U C27U A36G the figure was at most 0.5; with C5G C24U C27A G51C G56C, at most 0.5.
As for C5A C11A A42U U53A, the yeast fitness is 0.616.
Then C5A C29A C34G G68C, with at most 0.5.
As to C5A C30U, the yeast fitness is 0.693.
On to C5G A42C G51C A65G, for which the yeast fitness was at most 0.5.
With C5G C29G G41C, the yeast fitness was at most 0.5.
Consider C5A A36G C66U, for which the yeast fitness worked out at 0.655.
For the variant C5A U26A A40G G58C G67U, the yeast fitness was found to be 0.56.
Consider C5G A15G C24G U32A C34G U64C G68A A69U A70U, for which the yeast fitness was at most 0.5.
With C5A C33A G39C G51C C62U A69C, the yeast fitness was at most 0.5.
C5A G17A A36G G67A A69U: the yeast fitness was at most 0.5.
For C5A C22G C31G, the yeast fitness is at most 0.5.
Consider C5A G17A A36G, for which the yeast fitness is at most 0.5.
Take C5A G23C C62U A69U: the yeast fitness is at most 0.5.
For C5A G9A G41A U64A, the yeast fitness is at most 0.5.
For the variant C5A C11G G51A C61U, the yeast fitness was at most 0.5.
With C5G C11G C27G G67U the figure was at most 0.5; with C5A A21U C24U C27G A70G, at most 0.5; with C5A U26G, 0.785.
As for C5A A14U A21G G52A, the yeast fitness was 0.533.
For C5A U7C G48C, the yeast fitness is at most 0.5.
Then C5G A21G G44A, with 0.59; and C5A C11G A21U C62U, with at most 0.5.
With C5G C27G C33U G56A A69U the figure was 0.52; with C5A C22U C49A C62U, at most 0.5.
Then C5A G48A C49G, with 0.682.
Turning to C5G A43C, the yeast fitness came to 0.744.
Then C5G A43U, with 0.719; and C5A G18C A45C G68A A70G, with at most 0.5.
Consider C5G A14C C29A C31G, for which the yeast fitness stood at 0.529.
Consider C5A G39A G44A C62G C66G, for which the yeast fitness was at most 0.5.
C5G A43U C66U A69U: the yeast fitness was at most 0.5.
In the case of C5A U8A U16G A20U A36G C60G, the yeast fitness is at most 0.5.
Then C5A A14G C29G C55U A70U, with at most 0.5; and C5A U16A A21G C27G C46U, with at most 0.5.
Regarding C5A A20U, the yeast fitness came to 0.781.
On to C5A G23C A65G, for which the yeast fitness was determined as 0.532.
With C5A G41A C55A the figure was at most 0.5; with C5A A20G G41C A65U, at most 0.5; with C5G C29G A43C G52A G67A, at most 0.5.
With C5A C33G C34A A40C C55U A65C, the yeast fitness was at most 0.5.
With C5A C62G C66A, the yeast fitness was at most 0.5.
In the case of C5A G39C, the yeast fitness was 0.673.
Take C5A U13G: the yeast fitness was 0.841.
With C5G A20G A65U, the yeast fitness came out at 0.652.
Then C5A C29U A45C, with 0.546.
With C5A A15C G39C, the yeast fitness is at most 0.5.
For C5A A40G C49G, the yeast fitness is 0.569.
C5A C30A A43U A57G: the yeast fitness is at most 0.5.
With C5A C11G A40G G67C A69U the figure was at most 0.5; with C5A U7C C30A C31U, at most 0.5; with C5A U7C C49A A69C, at most 0.5.
On to C5A U8C A14G A21G A45C G56C, for which the yeast fitness was at most 0.5.
For C5A G25C C66G, the yeast fitness was at most 0.5.
In the case of C5G A21G C24U G68A, the yeast fitness was 0.71.
As for C5A C11G A21U, the yeast fitness amounted to 0.505.
C5G C11G A14U A15U A69C: the yeast fitness was at most 0.5.
With C5A C31G A40G, the yeast fitness is 0.529.
Consider C5G A21C C61A, for which the yeast fitness was at most 0.5.
C5A G39A U47A G68C: the yeast fitness was at most 0.5.
Consider C5G A20U A57U, for which the yeast fitness is at most 0.5.
On to C5A U28G A42U, for which the yeast fitness is at most 0.5.
Take C5A C60U C61G: the yeast fitness is at most 0.5.
With C5G C29A A36G A42C G44A C49U C60U, the yeast fitness is at most 0.5.
Then C5A G18C G48C A65C, with at most 0.5; and C5A C30U A40U, with 0.621; and C5G C27G C46G A65G, with at most 0.5.
For the variant C5G C24G A40U, the yeast fitness is 0.57.
C5A C29G C61A: the yeast fitness is at most 0.5.
Regarding C5G A57C, the yeast fitness was determined as 0.716.
Regarding C5A G52C C66U, the yeast fitness is at most 0.5.
Take C5A U59A A69G: the yeast fitness was at most 0.5.
Take C5G A45C U54G: the yeast fitness was found to be 0.622.
With C5A C11G G51A, the yeast fitness was found to be 0.538.
Then C5G A20G A40G G44A C46G C60G C61U G63A, with at most 0.5; and C5A C30U G68U, with 0.567; and C5A U32C A36G, with 0.53.
For the variant C5G C27U C46U, the yeast fitness amounted to 0.754.
As for C5A G9A G25A A69U, the yeast fitness was at most 0.5.
Consider C5A C30U G52A, for which the yeast fitness was at most 0.5.
Regarding C5G C22A A37G, the yeast fitness was at most 0.5.
For C5A A69U, the yeast fitness stood at 0.917.
With C5A C11U A21C the figure was 0.654.
